From PubChem
Rows were chosen to be rich in hits. Some 2.5% of all compounds tested hit in one or more screens of this group.
SENP8 block-1 – blocks human SENP8 cleavage of Nedd8 substrate; Q96LD8; recombinant SENP8, Nedd8 substrate fluorescence; inhibition, % at 20 µM; 360,000 tested, 0.64% active; AID 602440; in the data active = inhibition mostly above about 40%, no sharp cut-off; inactive = mostly below about 27%
Target sequence (Q96LD8 whole entry, looked up): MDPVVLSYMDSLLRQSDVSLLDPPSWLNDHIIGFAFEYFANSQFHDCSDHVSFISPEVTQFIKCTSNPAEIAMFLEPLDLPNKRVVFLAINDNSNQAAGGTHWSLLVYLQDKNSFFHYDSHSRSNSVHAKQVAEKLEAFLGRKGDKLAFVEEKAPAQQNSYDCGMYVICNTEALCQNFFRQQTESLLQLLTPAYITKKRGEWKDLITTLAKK
SENP7 block – inhibitors of human SENP7 protease. Q9BQF6. recombinant SENP7, Z-RLRGG-aminoluciferin luminescence, 40 min. inhibition, % at 5 µM. 330,000 tested, 1.5% active. AID 434973;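 active = inhibition above about 50% at the single test dose, limit read from the data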
SENP8 block-2 – inhibitors of human SENP8 protease; Q96LD8; purified SENP8, Z-RLRGG-aminoluciferin cleavage, luminescence; inhibition, % at 10 µM; 330,000 tested, 1.2% active; AID 2540; in the data active = inhibition above about 50%
SENP1 inh – inhibitors of human SENP1 SUMO protease catalytic domain. AID 624204. recombinant SENP1 catalytic domain, CyPet-SUMO1-YPet FRET cleavage. 360,000 tested, 0.21% active. Q9P0U3. inhibition, % at 10 µM;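 active = inhibition at least 30% at 10 µM, raw YFP signal under a set limit, fluorescence ratio 0.5 to 1.5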
Target sequence (Q9P0U3 419-644 limits assumed): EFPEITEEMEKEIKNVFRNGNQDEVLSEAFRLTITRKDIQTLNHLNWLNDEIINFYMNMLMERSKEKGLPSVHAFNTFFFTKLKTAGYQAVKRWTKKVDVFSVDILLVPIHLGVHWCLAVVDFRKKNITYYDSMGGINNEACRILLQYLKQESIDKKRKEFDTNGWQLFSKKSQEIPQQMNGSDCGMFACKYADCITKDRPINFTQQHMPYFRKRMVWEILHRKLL
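Test system: hSENP1 catalytic domain, recombinant; Amount: 20 pM final SENP1 enzyme; Medium: Tris pH 8 buffer plus EDTA, NaCl, BME, BSA, NP40, catalase; Schedule: 50 min enzyme reaction, room temperature, light-protected; Technique: FRET fluorescence in CFP and YFP emission channels; Controls: no-enzyme wells low, DMSO-plus-enzyme wells high control.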
SENP6 inh – SENP6 protease inhibition. Q9GZR1. Recombinant SENP6 catalytic domain, aminoluciferin luminescence. inhibition, % at 10 µM. 330,000 tested, 1.8% active;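 active = inhibition above about 50% at the single tested dose, limit read from the data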
SENP8 conf – human SENP8 inhibition, confirmed | shares compounds with SENP7 block | Recombinant SENP8, Z-RLRGG-aminoluciferin luminescence, 60 min | inhibition, % at 12.5 µM | 6,200 tested, 40% active;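 active = mean inhibition across replicates above about 50%, limit read from the data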
SENP6 conf – human SENP6 inhibition, confirmed; shares compounds with SENP7 block; recombinant SENP6, Z-RLRGG-aminoluciferin luminescence; inhibition, % at 12.5 µM; 6,200 tested, 58% active; AID 488915
SENP7 confirm – confirmation of human SENP7 protease inhibitors | shares compounds with SENP7 block | recombinant SENP7, Z-RLRGG-aminoluciferin luminescence, 40 min | inhibition, % at 12.5 µM | 6,200 tested, 69% active
Casp3 SENP sel – selectivity test for SENP inhibitors: human caspase-3 inhibition | 6,200 tested, 60% active | shares compounds with SENP7 block | inhibition, % at 12.5 µM | purified caspase-3, Z-DEVD-aminoluciferin luminescence, 60 min;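 active = mean inhibition above about 50%, limit read from the data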
Target sequence (P42574 28-227 limits assumed): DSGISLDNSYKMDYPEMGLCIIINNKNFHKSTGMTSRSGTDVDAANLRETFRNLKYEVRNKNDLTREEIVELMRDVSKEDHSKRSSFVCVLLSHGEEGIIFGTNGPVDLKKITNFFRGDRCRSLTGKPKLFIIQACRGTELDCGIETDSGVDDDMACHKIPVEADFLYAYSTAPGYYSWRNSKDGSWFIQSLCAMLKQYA
Luc interf – counter-screen for SENP inhibitors: luminescence interference; shares compounds with SENP7 block; 6,200 tested, 39% active; Pre-incubated SENP8/Z-RLRGG-aminoluciferin, luciferase luminescence interference; inhibition, % at 12.5 µM; AID 488919;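 active = mean inhibition above about 50% when retested at one dose, limit read from the data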
Of the large screens only hits and unclear results are named; the others gave an inactive call (follow-up assays come after a bar, where shown).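 Rule for the calls, unless noted: active = mean inhibition above about 50% in the one-dose retest (limit read from the data); inactive = the rest.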

CC1CCC/C(=C\Nc2ccc(C(=O)O)c(O)c2)C1=O (stereo unspecified)	none
CC(C)=CCC[C@H](C)C[C@@H]1Cc2[nH]c(=S)[nH]c(=O)c2[C@@H](c2ccc(F)cc2)O1	none (no result: SENP7 block, SENP8 block-2, SENP6 inh)
COC(=O)c1ccc(CN(C)S(=O)(=O)c2cccs2)cc1	none
Cc1n[nH]c(=O)nc1N/N=C/c1ccc(O)c([N+](=O)[O-])c1	SENP8 block-1 55.3, SENP7 block 64.8, SENP6 inh 65.0 | SENP8 conf 50.2 | SENP6 conf inactive | SENP7 confirm 81.9 | Casp3 SENP sel 77.4 | Luc interf inactive
COc1ccc(/C=N/N2C(=O)c3ccccc3C2=O)cc1	SENP7 block 86.8, SENP8 block-2 79.4, SENP6 inh 87.6 | SENP8 conf inactive | SENP6 conf 73.7 | SENP7 confirm 69.6 | Casp3 SENP sel 85.1 | Luc interf inactive
Cc1ccc(NC(=O)c2noc3c2CCCCC3)cc1C	SENP7 block 62.5 | SENP8 conf inactive | SENP6 conf inactive | SENP7 confirm inactive | Casp3 SENP sel inactive | Luc interf inactive
CCCOc1ccc2cc(-c3ccccn3)c(=O)oc2c1	SENP7 block 101, SENP8 block-2 96, SENP6 inh 98 | SENP8 conf 81 | SENP6 conf 85 | SENP7 confirm 101 | Casp3 SENP sel 88 | Luc interf inactive
OC[C@@H]1CN(CCN2CCOCC2)C[C@H](n2cnc3c(NC4CCCC4)ncnc32)O1	none (no result: SENP7 block, SENP8 block-2, SENP6 inh)
Cc1ccc(/C(N)=N/OC(=O)c2cccc(F)c2)cc1	SENP7 block 75.9, SENP6 inh 61.2 | SENP8 conf inactive | SENP6 conf inactive | SENP7 confirm 82.7 | Casp3 SENP sel 61.2 | Luc interf inactive
COC(=O)c1cc(OC)nc2ccc(Br)cc12	none
CCc1ccc(C2=NN(C(C)=O)C(c3ccco3)C2)cc1 (stereo unspecified)	SENP7 block 80.5, SENP8 block-2 82.7, SENP6 inh 81.7 | SENP8 conf 92.1 | SENP6 conf 92.0 | SENP7 confirm 99.1 | Casp3 SENP sel 90.0 | Luc interf 92.3
Cc1ccc(/C=N/c2sc3c(c2C#N)CCC3)s1	SENP7 block 84, SENP6 inh 78 | SENP8 conf inactive | SENP6 conf inactive | SENP7 confirm inactive | Casp3 SENP sel inactive | Luc interf inactive
N#C/C(=N\Nc1ccccc1Cl)C(=O)c1ccccc1	none
Clc1ccccc1-c1nc(-c2cccnc2)no1	SENP7 block 80.9, SENP8 block-2 64.5, SENP6 inh 83.7 | SENP8 conf inactive | SENP6 conf 72.4 | SENP7 confirm 92.7 | Casp3 SENP sel 76.9 | Luc interf 64.0
CN(C)S(=O)(=O)Oc1ccc(C(=O)Nc2cccc(Cl)c2)cc1	SENP7 block 75, SENP8 block-2 70, SENP6 inh 58 | SENP8 conf 83 | SENP6 conf 82 | SENP7 confirm 96 | Casp3 SENP sel 63 | Luc interf 72
O=C(Nc1ccc2c(c1)OCCO2)C1c2ccccc2OCC(=O)N1Cc1cccnc1 (stereo unspecified)	none (no result: SENP7 block, SENP8 block-2, SENP6 inh)
Cc1cccc(NC(=S)NNC(=O)c2sccc2C)c1	SENP7 block 65, SENP6 inh 83 | SENP8 conf 56 | SENP6 conf 56 | SENP7 confirm 75 | Casp3 SENP sel 67 | Luc interf 64
COc1ccc(/C=N\Nc2ccccc2[N+](=O)[O-])c(C(=O)O)c1OC	none
O=C(Nc1ccc2ccccc2n1)c1ccccc1	SENP7 block 93.3, SENP8 block-2 87.0, SENP6 inh 87.6 | SENP8 conf 84.7 | SENP6 conf 84.9 | SENP7 confirm 97.8 | Casp3 SENP sel 89.3 | Luc interf 89.0
O=C(Nc1cccc(/C=C/c2nc3ccccc3c(=O)[nH]2)c1)c1ccccc1Cl	none
Cn1c(COc2ccccc2Br)nc2ccccc21	SENP8 block-2 60, SENP6 inh 69 | SENP8 conf 52 | SENP6 conf 71 | SENP7 confirm 91 | Casp3 SENP sel 63 | Luc interf inactive
O=C(Nc1nccs1)c1cc2c(s1)CCCCC2	SENP7 block 98, SENP8 block-2 95, SENP6 inh 95 | SENP8 conf 98 | SENP6 conf 99 | SENP7 confirm 102 | Casp3 SENP sel 97 | Luc interf 87
CCN(CC)C(=O)Oc1ccc2c(=O)c(-c3ccccc3)coc2c1	SENP7 block 71, SENP8 block-2 54, SENP6 inh 81 | SENP8 conf inactive | SENP6 conf inactive | SENP7 confirm 54 | Casp3 SENP sel 57 | Luc interf inactive
COc1ccc2cc(-c3ccccc3)c(=O)oc2c1	SENP7 block 88, SENP8 block-2 75, SENP6 inh 92 | SENP8 conf inactive | SENP6 conf 90 | SENP7 confirm 99 | Casp3 SENP sel 86 | Luc interf inactive
N#Cc1c(NC(=O)COC(=O)c2ccc(F)cc2)sc2c1CCC2	SENP7 block 51 | SENP8 conf inactive | SENP6 conf inactive | SENP7 confirm inactive | Casp3 SENP sel inactive | Luc interf inactive
CCc1ccc(NC(=O)c2noc3c2CCCCC3)cc1	none
O=C(Nc1ccc(Cl)cc1[N+](=O)[O-])c1ccc2c(c1)OCCO2	SENP7 block 63.8 | SENP8 conf inactive | SENP6 conf inactive | SENP7 confirm inactive | Casp3 SENP sel inactive | Luc interf inactive
O=C(N/N=C/c1cccc(Br)c1)C1CC(=O)N(c2ccccc2)C1 (stereo unspecified)	none
Cc1nc(-c2ccccc2)sc1C(=O)O	none
COc1cccc(NC(=O)c2cccc(Cl)c2)c1	SENP7 block 77, SENP8 block-2 77, SENP6 inh 83 | SENP8 conf 81 | SENP6 conf 79 | SENP7 confirm 95 | Casp3 SENP sel 83 | Luc interf 81
COc1ccc2oc(=O)c(C(=O)Nc3cccc(C(C)=O)c3)cc2c1	none
Cc1cccc(C(=O)N/N=C/c2cc(Br)c(Br)o2)c1	none
COc1ccc(CCN(C)C(=O)c2cc(S(=O)(=O)N3CCCCC3)ccc2Cl)cc1OC	none
Cc1nc2cc(-c3ccccc3)sc2c(=O)n1N	SENP7 block 99, SENP8 block-2 96, SENP6 inh 96 | SENP8 conf 98 | SENP6 conf 99 | SENP7 confirm 102 | Casp3 SENP sel 98 | Luc interf 97
CC1(OC(=O)C2CCCC2)C(=O)C=C2C=C3CCCN3C=C2C1=O (stereo unspecified)	none (no result: SENP8 block-1, SENP1 inh)
COc1ccc(Br)cc1S(=O)(=O)NCCc1cccs1	none
COc1ccc(-c2cc(=O)n(-c3nc4ccccc4[nH]3)[nH]2)cc1	SENP8 block-2 86.6, SENP6 inh 91.3 | SENP8 conf inactive | SENP6 conf 92.3 | SENP7 confirm 100.9 | Casp3 SENP sel 95.7 | Luc interf 54.5
COc1cccc(CNc2nc3cc(-c4ccccc4)sc3c(=O)n2C)c1	none (no result: SENP7 block, SENP8 block-2, SENP6 inh)
Cc1ccc(C(=O)Nc2ccc3ccccc3n2)cc1	SENP7 block 86.0, SENP8 block-2 79.9, SENP6 inh 86.3 | SENP8 conf 88.4 | SENP6 conf 87.5 | SENP7 confirm 96.7 | Casp3 SENP sel 82.2 | Luc interf 77.1
Cc1c(NC(=O)C(C)OC(=O)c2cc(Cl)ccc2O)c(=O)n(-c2ccccc2)n1C (stereo unspecified)	none
Cc1cc(C)c(C)c(S(=O)(=O)N2CCN(C(=O)CNC(=O)c3ccco3)CC2)c1C	none
Cc1cc(CNC(=O)COC(=O)Cn2[nH]c(=O)c3ccccc3c2=O)cc(C)c1O	none
COc1cc(C=C2C(=O)c3ccccc3C2=O)ccc1O	SENP7 block 93.7, SENP8 block-2 93.3 | SENP8 conf inactive | SENP6 conf 90.6 | SENP7 confirm 97.3 | Casp3 SENP sel 79.8 | Luc interf 60.8
Cc1csc(NC(=O)/C=C/c2ccc3c(c2)OCO3)n1	SENP7 block 61, SENP6 inh 77
O=C(COC(=O)COc1ccc(Cl)cc1Cl)NC1CCS(=O)(=O)C1 (stereo unspecified)	none
